From PMC2655349 (Nuclear medicine and biology, 2009)
Where two headings read alike, the source gives them in different places.

Key:
[1] = radiopharmaceutical biodistribution in rats following intravenous injection; assay type: in vivo, rat; conditions: male rats, i.v.; for Percentage of Injected Dose per Organ, Blood: blood assumed 7% of body mass
In short: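 67Ga-labelled chelate prepared with ligand in ethanol containing acetylacetone at 70°C for 20 min, diluted with saline to 5–10% ethanol, filtered, purity checked by C18 TLC. Given 1–5 μCi (0.037–0.185 MBq) via femoral vein to ether-anaesthetised male Sprague-Dawley rats. Organs sampled at 1 min and 2 h. Data given as %ID/organ and %ID/g wet tissue; blood taken as 7% and muscle as 42% of body mass.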

[2] = rats, ref [11], cited from earlier work
[3] = 60-minutes rather than 120-minutes post-injection
[4] = 1 min, based on % injected dose per gram

Row | Compound | Percentage of Injected Dose per Organ, Brain ([1]; 1 min post-injection) | Percentage of Injected Dose per Organ, Heart ([1]; 1 min post-injection) | Percentage of Injected Dose per Organ, Kidney (1) ([1]; 1 min post-injection) | Percentage of Injected Dose per Organ, Liver ([1]; 1 min post-injection) | Percentage of Injected Dose per Organ, Lungs ([1]; 1 min post-injection) | Percentage of Injected Dose per Organ, Spleen ([1]; 1 min post-injection) | Percentage of Injected Dose per Organ, Blood ([1]; 1 min post-injection) | Percentage of Injected Dose per Organ, Brain ([1]; 120 min post-injection) | Percentage of Injected Dose per Organ, Heart ([1]; 120 min post-injection) | Percentage of Injected Dose per Organ, Kidney (1) ([1]; 120 min post-injection) | Percentage of Injected Dose per Organ, Lungs ([1]; 120 min post-injection) | Percentage of Injected Dose per Organ, Spleen ([1]; 120 min post-injection) | Percentage of Injected Dose per Organ, Blood ([1]; 120 min post-injection) | Heart/Blood ratio [2, 3] | Heart/Liver ratio [2, 3] | Heart/Lung ratio [2, 3] | Heart/Blood ratio [2, 4] | Heart/Liver ratio [2, 4] | Heart/Lung ratio [2, 4]
1 | [86Rb+].[Cl-] [[^86Rb]RbCl, [^86Rb]rubidium chloride] | 0.08 ± 0.01 Percentage of Injected Dose per Organ | 2.86 ± 0.38 Percentage of Injected Dose per Organ | 6.7 ± 1.1 Percentage of Injected Dose per Organ | 5.4 ± 0.8 Percentage of Injected Dose per Organ | 2.0 ± 0.3 Percentage of Injected Dose per Organ | 0.32 ± 0.08 Percentage of Injected Dose per Organ | 3.61 ± 0.28 Percentage of Injected Dose per Organ | 0.12 ± 0.01 Percentage of Injected Dose per Organ | 0.69 ± 0.02 Percentage of Injected Dose per Organ | 1.01 ± 0.04 Percentage of Injected Dose per Organ | 1.11 ± 0.01 Percentage of Injected Dose per Organ | 0.71 ± 0.13 Percentage of Injected Dose per Organ | 1.43 ± 0.08 Percentage of Injected Dose per Organ | – | – | – | – | – | –
2 | [C-]#[N+]CC(C)(C)OC.[C-]#[N+]CC(C)(C)OC.[C-]#[N+]CC(C)(C)OC.[C-]#[N+]CC(C)(C)OC.[C-]#[N+]CC(C)(C)OC.[C-]#[N+]CC(C)(C)OC.[Tc] [[^99mTc]Tc-Sestamibi^1+, [^99mTc]Tc-sestamibi] | – | – | – | – | – | – | – | – | – | – | – | – | – | 208 ± 25 | 5.3 ± 1.7 | 6.5 ± 1.7 | 11.1 ± 0.2 | 1.7 ± 0.1 | 1.3 ± 0.2
